Drawing on ChEMBL document CHEMBL1149042, “Antihypertensive activity of 6-O-galloyl-D-glucose, a phenolic glycoside from Sapium sebiferum” (1994), this text covers Activity for three molecules.

For assay [1], the system named is Rattus norvegicus. The assay can be described thus: Antihypertensive activity in adrenalectomized anesthetized SHR rat assessed as reduction of mean blood pressure at 10 mg/kg, iv. It is filed as functional. The method in brief: (§1)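 Anaesthetized SHR given a single iv bolus. For adrenalectomized rats, bilateral adrenalectomy was done by dorsal approach under ether, with 24 h recovery before use. Sham-operated rats served as controls. Mean arterial pressure was recorded against vehicle-treated controls. Values are mean ± S.D. of 8 animals, and significance was tested by Dunnett's t-test.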

Assay [2] has as its system Rattus norvegicus. The experiment in a line: Inhibition of noradrenaline release in sham operated anesthetized SHR rat plasma at 1 mg/kg, iv after 20 mins. The assay is classed as functional. The method in brief:
(§2)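 Plasma was sampled 20 min after a single iv bolus in anaesthetized adrenalectomized rats (bilateral, dorsal approach under ether, 24 h recovery) or sham-operated SHR. Blood (2 ml) came from the optic sinus under ether and was spun at 5,000 × g for 10 min at 4°. Plasma (200 μl) received 20 ng DHBA internal standard and was adsorbed onto alumina with 30 min shaking. Vehicle-treated rats were controls, n=8, mean ± S.D.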

Assay [3] has as its system Rattus norvegicus. The assay can be described thus: Inhibition of noradrenaline release in sham operated anesthetized SHR rat plasma at 5 mg/kg, iv after 20 mins. It is filed as functional. The method in brief: as §2
Assay [4] has as its system Rattus norvegicus. The assay can be described thus: Inhibition of noradrenaline release in sham operated anesthetized SHR rat plasma at 10 mg/kg, iv after 20 mins. It is filed as functional. The method in brief:
as §2

Assay [5] relates to Rattus norvegicus. The experiment in a line: Inhibition of noradrenaline release in sham operated anesthetized SHR rat plasma at 15 mg/kg, iv after 20 mins. It is filed as functional. The method in brief:
as §2

Assay [6] deals with Rattus norvegicus. The experiment in a line: Inhibition of noradrenaline release in adrenalectomized anesthetized SHR rat plasma at 1 mg/kg, iv after 20 mins. The assay is classed as functional. The method in brief:
as §2

Assay [7] deals with Rattus norvegicus. The experiment in a line: Inhibition of noradrenaline release in adrenalectomized anesthetized SHR rat plasma at 5 mg/kg, iv after 20 mins. The assay is classed as functional. The method in brief:
as §2

The test system of assay [8] is Rattus norvegicus. The assay can be described thus: Inhibition of noradrenaline release in adrenalectomized anesthetized SHR rat plasma at 10 mg/kg, iv after 20 mins. The assay is classed as functional. The method in brief: as §2
For assay [9], the system named is Rattus norvegicus. The assay can be described thus: Inhibition of noradrenaline release in adrenalectomized anesthetized SHR rat plasma at 15 mg/kg, iv after 20 mins. It is filed as functional. The method in brief:
as §2

In assay [10] the test system is Rattus norvegicus. The assay can be described thus: Antihypertensive activity in sham operated anesthetized SHR rat assessed as reduction of mean blood pressure at 1 mg/kg, iv. The assay is classed as functional. The method in brief:
as §1

Assay [11] concerns Rattus norvegicus. The experiment in a line: Antihypertensive activity in sham operated anesthetized SHR rat assessed as reduction of mean blood pressure at 5 mg/kg, iv. It is filed as functional. The method in brief:
as §1

The test system of assay [12] is Rattus norvegicus. The assay can be described thus: Antihypertensive activity in sham operated anesthetized SHR rat assessed as reduction of mean blood pressure at 10 mg/kg, iv. The assay is classed as functional. The method in brief: as §1
The test system of assay [13] is Rattus norvegicus. The assay can be described thus: Antihypertensive activity in sham operated anesthetized SHR rat assessed as reduction of mean blood pressure at 15 mg/kg, iv. It is filed as functional. The method in brief:
as §1

The subject of assay [14] is Rattus norvegicus. The experiment in a line: Antihypertensive activity in adrenalectomized anesthetized SHR rat assessed as reduction of mean blood pressure at 1 mg/kg, iv. The assay is classed as functional. The method in brief: as §1
Assay [15] relates to Rattus norvegicus. The assay can be described thus: Antihypertensive activity in adrenalectomized anesthetized SHR rat assessed as reduction of mean blood pressure at 5 mg/kg, iv. The assay is classed as functional. The method in brief: as §1
The test system of assay [16] is Rattus norvegicus. The experiment in a line: Antihypertensive activity in adrenalectomized anesthetized SHR rat assessed as reduction of mean blood pressure at 15 mg/kg, iv. It is filed as functional. The method in brief:
as §1

The test system of assay [17] is Rattus norvegicus. The experiment in a line: Vasorelaxation activity in SHR rat assessed as reduction of methoxamine-induced mean arterial blood pressure at 5 mg/kg, iv after 20 mins. The assay is classed as functional.
Assay [18] concerns Rattus norvegicus. The experiment in a line: Vasorelaxation activity in SHR rat assessed as reduction of methoxamine-induced mean arterial blood pressure at 10 mg/kg, iv after 20 mins. It is filed as functional.
In assay [19] the test system is Rattus norvegicus. The experiment in a line: Vasorelaxation activity in SHR rat assessed as reduction of methoxamine-induced mean arterial blood pressure at 15 mg/kg, iv after 20 mins. The assay is classed as functional.
Assay [20] has as its system Rattus norvegicus. The assay can be described thus: Vasorelaxation activity in SHR rat assessed as reduction of Bay-K 8644-induced mean arterial blood pressure at 5 mg/kg, iv after 20 mins. It is filed as functional.
For assay [21], the system named is Rattus norvegicus. The experiment in a line: Antihypertensive activity in SHR rat assessed as changes in tail arterial mean blood pressure at 1 mg/kg, iv. The assay is classed as functional, Artery. The method in brief:
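Conscious SHR (250–280 g) with systemic pressure above 180 mm Hg, given a single bolus in Locke-Ringer solution into the cannulated femoral vein over 20 sec. Tail arterial mean pressure was taken by indirect tail-cuff with a photoelectric pulse sensor at 28 ± 1° without pre-warming, at 10-min intervals. Controls received vehicle.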

Assay [22] has as its system Rattus norvegicus. The experiment in a line: Vasorelaxation activity in anesthetized normotensive rat assessed as reduction of Bay-K 8644-induced mean arterial blood pressure at 10 mg/kg, iv after 20 mins.
The test system of assay [23] is Rattus norvegicus. The assay can be described thus: Vasorelaxation activity in anesthetized normotensive rat assessed as reduction of Bay-K 8644-induced mean arterial blood pressure at 15 mg/kg, iv after 20 mins.
In assay [24] the test system is Rattus norvegicus. The assay can be described thus: Antihypertensive activity in iv dosed SHR rat assessed as changes in tail arterial mean blood pressure relative to control. The assay is classed as functional, organism-based. Conditions: Artery. The method in brief: (§3)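 SHR rats (250–280 g) with systemic pressure above 180 mm Hg were used. Compound in Locke-Ringer solution was given as a single iv bolus over 20 sec into a cannulated femoral vein. Pressure was read by indirect tail-cuff with a photoelectric pulse sensor at 28 °C without pre-warming, every 10 min, versus pre-dose control. Controls received vehicle. Activity required a significant fall lasting at least 30 min.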

Assay [25] relates to Rattus norvegicus. The experiment in a line: Antihypertensive activity in iv dosed SHR rat assessed as reduction in pentobarbitol-induced increase in blood pressure. It is filed as functional, organism-based.
In assay [26] the test system is Rattus norvegicus. The assay can be described thus: Antihypertensive activity in SHR rat assessed as reversible inhibition of pentobarbitol-induced increase in blood pressure at 20 mg/kg after 2 hrs. It is filed as functional, organism-based. On the set-up: dose 20 mg/kg. The method in brief:
as §3

Assay [27] concerns Rattus norvegicus. The experiment in a line: Antihypertensive activity in SHR rat assessed as changes in tail arterial mean blood pressure at 5 mg/kg, iv. It is filed as functional, Artery. The method in brief:
as §3

Assay [28] has as its system Rattus norvegicus. The assay can be described thus: Antihypertensive activity in SHR rat assessed as reduction in pentobarbitol-induced increase in blood pressure at 0.1 mg/kg, iv. It is filed as functional. The method in brief: as §3

Calls of active or inactive are those of the source. The rule behind the calls is not given here.

Regarding `COC(=O)C1=C(C)NC(C)=C(C(=O)OC)C1c1ccccc1[N+](=O)[O-]` [NIFEDIPINE], the Activity with Rattus norvegicus [1] stood at 132.4 mmHg; in the assay on Rattus norvegicus [2] it was 2.37 pmol/mL; in the assay with Rattus norvegicus [3] it was 2.04 pmol/mL; in the assay on Rattus norvegicus [4] it was 1.62 pmol/mL; with Rattus norvegicus [5] it was 1.28 pmol/mL; in the assay on Rattus norvegicus [6] it was 2.04 pmol/mL. Also, the Activity in the assay with Rattus norvegicus [7] was 1.76 pmol/mL; with Rattus norvegicus [8], 1.49 pmol/mL; in the assay on Rattus norvegicus [9], 1.12 pmol/mL; in the assay with Rattus norvegicus [10] it was 168.4 mmHg; in the assay with Rattus norvegicus [11], 151.2 mmHg; in the assay with Rattus norvegicus [12], 140.9 mmHg. The Activity worked out at 118.7 mmHg in the assay on Rattus norvegicus [13]; 161.1 mmHg in the assay with Rattus norvegicus [14]; 143.8 mmHg with Rattus norvegicus [15]; 110.4 mmHg in the assay with Rattus norvegicus [16]; 36.3 mmHg in the assay on Rattus norvegicus [17]; 29.8 mmHg in the assay on Rattus norvegicus [18]. In addition, the Activity is 17.1 mmHg in the assay with Rattus norvegicus [19]; 34.1 mmHg with Rattus norvegicus [20]; 10.8 mmHg in the assay on Rattus norvegicus [21]; 23.6 mmHg in the assay on Rattus norvegicus [22]; 14.3 mmHg with Rattus norvegicus [23].

Turning to `O=C(OC[C@H]1O[C@@H](O)[C@H](O)[C@@H](O)[C@@H]1O)c1cc(O)c(O)c(O)c1`, the Activity entry was “Dose-dependent effect” in the assay with Rattus norvegicus [24], 29.6 mmHg in the assay with Rattus norvegicus [27] and 17.3 mmHg with Rattus norvegicus [21]. Besides, the outcome in the assay with Rattus norvegicus [25] and with Rattus norvegicus [26] was Active.

As to `COc1cc2nc(N3CCN(C(=O)c4ccco4)CC3)nc(N)c2cc1OC` [PRAZOSIN], the Activity in the assay with Rattus norvegicus [28] is 31.4 mmHg.
